This is a sample that favours compounds with a hit; in the whole collection about 1.6% have one here.
RAD54 inh: RAD54 (human) branch migration inhibition | RAD54 Holliday junction branch migration, FAM/BHQ fluorescence | AID 602329 | inhibition, % at 10.4 µM | 360,000 tested, 0.14% active | Q92698;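 active means mean normalized replicate activity at least 40 and at least half of replicates scoring 40 or more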;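 further: 0% = median of neutral control wells and 100% = median of positive control wells; inhibitors cause a drop in the FAM fluorescence signal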
S100A4 MyoIIA: S100A4-myosin IIA interaction inhibition | P26447 | S100A4/TAMRA-MyoIIA peptide fluorescence polarization | inhibition, % at 10.7 µM | 360,000 tested, 0.14% active;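 active means mean inhibition of at least 70% across replicates, with every replicate also reaching that level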
Target sequence (P26447 whole entry, looked up): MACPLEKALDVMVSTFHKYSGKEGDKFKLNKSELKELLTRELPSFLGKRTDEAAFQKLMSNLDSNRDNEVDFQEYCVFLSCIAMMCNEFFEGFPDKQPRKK
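Material: human S100A4 monomer with TAMRA-labelled myosin IIA peptide; buffer or medium: HEPES pH 7.2 with CaCl2, KCl, NaCl, DTT, Triton; compound dosing: one concentration per compound; schedule: 5 min incubation before reading; benchmarks: neutral control DMSO, positive control TFP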
SR-BI DiI inh: blocks mouse SR-BI lipid uptake from DiI-HDL | Q61009 | ldlA[mSR-BI] CHO cells, DiI-HDL uptake fluorescence, 3 h | inhibition, % at 12.5 µM | 320,000 tested, 0.96% active | AID 488896;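 active means mean replicate inhibition of at least 70% and a set share of replicates each scoring 70 or more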;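 further: 0% = median of neutral control wells and 100% = median of positive control wells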
SR-BI uptake up: enhances SR-BI lipid uptake from DiI-HDL; CHO ldlA[mSR-BI] cells, DiI-HDL uptake fluorescence, 3 h; 100 = double the neutral-control signal; 320,000 tested, 0.096% active; activation, % at 12.5 µM; AID 504775;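 active means mean replicate activation of at least 60% and every replicate at or above 60%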;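 further: 0% = median plate neutral-control signal and 100% = twice that signal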
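system = CHO ldlA[mSR-BI] cells, LDL receptor-null, SR-BI overexpressing | medium = Ham's F12 with 0.5% BSA, HEPES 25 mM, pH 7.4 | probe or stimulus = DiI-HDL 10 µg/mL | compound dosing = single-point compound dose | incubation = compound exposure 3 h, 37 °C | technique = DiI fluorescence, bottom read | read-out = cell-associated DiI fluorescence as measure of HDL uptake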
dFosB activator: enhances mouse delta FosB homodimer DNA binding. P13346. purified delta FosB, TAMRA-CDK5 oligo fluorescence polarization; percent of positive-control signal above neutral wells. activation, % at 25 µM. 340,000 tested, 0.99% active;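 active means mean activation above about 17%, with every replicate also reaching it, limit read from the data, passing the limit was not always enough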
Target sequence (P13346 whole entry, looked up): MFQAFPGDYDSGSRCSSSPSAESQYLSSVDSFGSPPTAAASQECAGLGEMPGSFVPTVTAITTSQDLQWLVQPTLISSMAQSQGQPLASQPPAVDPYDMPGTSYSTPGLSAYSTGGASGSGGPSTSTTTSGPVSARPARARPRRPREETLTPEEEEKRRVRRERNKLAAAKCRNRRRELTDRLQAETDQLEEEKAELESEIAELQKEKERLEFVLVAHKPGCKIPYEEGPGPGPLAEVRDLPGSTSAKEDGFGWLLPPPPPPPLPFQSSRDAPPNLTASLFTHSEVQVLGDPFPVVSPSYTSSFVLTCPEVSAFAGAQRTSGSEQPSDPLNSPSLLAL
PvdQ acylase: P. aeruginosa PvdQ acylase inhibition; purified PvdQ acylase, fluorescence plate reader; inhibition, % at 10 µM; 340,000 tested, 0.063% active; AID 488965; in the data active means inhibition above about 30%, passing the limit was not always enough;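 further: 0% = vehicle neutral wells and 100% = reference inhibitor wells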
Starred values were filed as active, the others as inactive.

How did CC1(C)Cc2c(cnn2-c2ccccc2)C(=O)/C1=N\NC(=O)c1ccccc1N do in these assays?
SR-BI DiI inh: 75.2*; SR-BI uptake up: -75.2; dFosB activator: -11.4; PvdQ acylase: -1.6

How did Cc1ccc(S(=O)(=O)NCC[C@@H]2CC[C@H](NC(=O)Nc3cccc(F)c3)[C@@H](CO)O2)cc1 do in these assays?
RAD54 inh: 6.7; S100A4 MyoIIA: 73.1*

What do the screens show for `CN1/C(=C\C=O)C(C)(C)c2ccccc21`?
S100A4 MyoIIA: -36.5; SR-BI DiI inh: 2.4; SR-BI uptake up: -2.4; dFosB activator: 22.6*; PvdQ acylase: 3.3

What do the screens show for `CN(C)NC(=O)c1ccsc1NC(=O)c1ccc(S(=O)(=O)N2CCCC2)cc1`?
RAD54 inh: -3.1; S100A4 MyoIIA: -0.8; SR-BI DiI inh: -0.6; SR-BI uptake up: 0.6; dFosB activator: -14.7; PvdQ acylase: 1.3

How did Clc1ccc(-c2ccccc2)cn1 do in these assays?
RAD54 inh: 0.5; S100A4 MyoIIA: 9.7; SR-BI DiI inh: -9.3; SR-BI uptake up: 9.3; dFosB activator: 3.8; PvdQ acylase: -15.6

Results for O=C(C1CCCC1)N1CC(=O)N2[C@H](CO)[C@@H](c3ccc(C#Cc4cccc(F)c4)cc3)[C@@H]2C1 ?
S100A4 MyoIIA: -75.5

What do the screens show for `CN1c2ccc(C#Cc3cccnc3)cc2[C@H]2[C@H](CCN2C(=O)c2cccnc2)[C@@H]1CO`?
RAD54 inh: 6.4; S100A4 MyoIIA: 4.0

What do the screens show for `Cc1cccc2sc(NNC(=O)c3cc(-c4cccs4)nc4ccccc34)nc12`?
RAD54 inh: -3.8; S100A4 MyoIIA: -3.2; SR-BI DiI inh: 72.1*; SR-BI uptake up: -72.1; dFosB activator: -9.0; PvdQ acylase: -7.7

How did Cc1cc(C(=O)N/N=C/c2cc(N=Nc3ccccc3)ccc2O)n[nH]1 do in these assays?
SR-BI DiI inh: 115.0*; SR-BI uptake up: -115.1; dFosB activator: -6.6; PvdQ acylase: -5.5

How did COc1ccccc1CNC(=O)C[C@H]1C[C@H]2c3cc(NC(=O)CN(C)C)ccc3O[C@H]2[C@@H](CO)O1 do in these assays?
RAD54 inh: -10.0; S100A4 MyoIIA: 1.5

Results for Nc1nc(Nc2ccccc2)nc(NCc2ccccc2)c1[N+](=O)[O-] ?
S100A4 MyoIIA: -5.2; SR-BI DiI inh: 22.5; SR-BI uptake up: -22.5; dFosB activator: 34.2*; PvdQ acylase: -5.6

How did COc1cccc(S(=O)(=O)Nc2ccc3c(c2)OC[C@@H](C)NC[C@H](C)[C@H](OC)CN(C)C3=O)c1 do in these assays?
RAD54 inh: 4.2; S100A4 MyoIIA: 1.3

What do the screens show for `CCc1ccc2c(c1)C(c1ccc([N+](=O)[O-])cc1)=NNC(c1ccc(C)cc1)=N2`?
RAD54 inh: -9.7; S100A4 MyoIIA: -1.0; SR-BI DiI inh: 75.0*; SR-BI uptake up: -75.1; dFosB activator: -4.2; PvdQ acylase: 0.6

What do the screens show for `CC1(C(=O)N2CCC(CO)(Cc3cccc(C(F)(F)F)c3)CC2)CC1`?
RAD54 inh: 2.3; S100A4 MyoIIA: 5.4; SR-BI DiI inh: 85.2*; SR-BI uptake up: -85.2; dFosB activator: -7.6; PvdQ acylase: -15.3

How did CC(=O)OC(C)=O do in these assays?
RAD54 inh: 0.9; S100A4 MyoIIA: 78.9*; SR-BI DiI inh: -4.8; SR-BI uptake up: 4.8; dFosB activator: -0.3; PvdQ acylase: -17.2

How did COC(=O)c1c(O)c2ccccc2[nH]c1=O do in these assays?
RAD54 inh: 1.0; SR-BI DiI inh: -28.5; SR-BI uptake up: 28.5; dFosB activator: 3.7; PvdQ acylase: -3.6

Results for CCCOc1ccc(C(F)(F)F)cc1NC(=O)c1cc(C)on1 ?
RAD54 inh: -4.9; S100A4 MyoIIA: -3.5; SR-BI DiI inh: 72.4*; SR-BI uptake up: -72.4; dFosB activator: -5.4; PvdQ acylase: 8.5

Results for O=C(CSC1=NCCN1)NC12CC3CC(CC(C3)C1)C2 ?
RAD54 inh: -9.5; SR-BI DiI inh: 73.2*; SR-BI uptake up: -73.2; dFosB activator: -19.2; PvdQ acylase: -14.1

Results for CC(NC(=O)c1ccccc1F)c1nnc(SCC(=O)Nc2nnc(C3CC3)s2)n1C (centres undefined) ?
RAD54 inh: -2.4; S100A4 MyoIIA: 93.3*; SR-BI DiI inh: -8.3; SR-BI uptake up: 8.3; dFosB activator: 1.9; PvdQ acylase: -4.1

How did N#Cc1cc(-c2ccccc2)cnc1Cl do in these assays?
SR-BI DiI inh: 1.9; SR-BI uptake up: -1.9; dFosB activator: -4.3; PvdQ acylase: 36.8*

How did Cc1ccc(CNc2nc(N)c([N+](=O)[O-])c(NCc3ccccc3)n2)cc1 do in these assays?
RAD54 inh: -6.7; SR-BI DiI inh: -9.4; SR-BI uptake up: 9.4; dFosB activator: 3.2; PvdQ acylase: -10.5

How did Cc1noc(C)c1NC(=O)N[C@@H]1CC[C@H](CCNC(=O)C2CCOCC2)O[C@@H]1CO do in these assays?
RAD54 inh: 9.3; S100A4 MyoIIA: 98.3*

Results for Cn1c(C(=O)NC2CCCCC2)cc2c(=O)n(C)c3ccccc3c21 ?
RAD54 inh: 7.9; S100A4 MyoIIA: 0.6; SR-BI DiI inh: 47.1; SR-BI uptake up: -47.1; dFosB activator: -3.8; PvdQ acylase: -12.8

What do the screens show for `C[C@H](CO)N1C[C@H](C)[C@H](CN(C)C(=O)Cc2cccnc2)Oc2ncc(/C=C/c3ccccc3)cc2C1=O`?
RAD54 inh: 1.9; S100A4 MyoIIA: 0.2

Results for C/C=C/c1ccc2c(c1)O[C@@H](CN(C)Cc1ccncc1)[C@@H](C)CN([C@H](C)CO)S2(=O)=O ?
RAD54 inh: -4.4; S100A4 MyoIIA: -4.8

How did COC(=O)c1cccc(NC(=O)/C=C/c2cccc([N+](=O)[O-])c2)c1 do in these assays?
S100A4 MyoIIA: -0.3; SR-BI DiI inh: 72.8*; SR-BI uptake up: -72.8; dFosB activator: 7.9; PvdQ acylase: 15.7

How did Oc1ccc(Nc2nc(NCC3CCCO3)c3ccccc3n2)cc1 (centres undefined) do in these assays?
RAD54 inh: 38.8; SR-BI DiI inh: -31.0; dFosB activator: 14.8; PvdQ acylase: 3.3

What do the screens show for `Cc1ccn2c(/C=N/OCc3cccc(F)c3)c(-c3ccc(Cl)cc3)nc2c1`?
RAD54 inh: 0.3; SR-BI DiI inh: 77.6*; SR-BI uptake up: -77.6; dFosB activator: -2.0; PvdQ acylase: 5.0
